Screening results deposited in PubChem BioAssay by several laboratories.
Many of the other results were omitted from the sample, so hits are more common in it than they were.
HePTP inh: human HePTP phosphatase inhibition; recombinant HePTP phosphatase activity, OD absorbance; inhibition, % at 20 µM; hit rate 0.64% among 110,000; AID 521; in the data active = inhibition above about 50%;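 note: plate controls were vehicle for no effect and reference inhibitor for full effect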
Target sequence (P35236 whole entry, looked up): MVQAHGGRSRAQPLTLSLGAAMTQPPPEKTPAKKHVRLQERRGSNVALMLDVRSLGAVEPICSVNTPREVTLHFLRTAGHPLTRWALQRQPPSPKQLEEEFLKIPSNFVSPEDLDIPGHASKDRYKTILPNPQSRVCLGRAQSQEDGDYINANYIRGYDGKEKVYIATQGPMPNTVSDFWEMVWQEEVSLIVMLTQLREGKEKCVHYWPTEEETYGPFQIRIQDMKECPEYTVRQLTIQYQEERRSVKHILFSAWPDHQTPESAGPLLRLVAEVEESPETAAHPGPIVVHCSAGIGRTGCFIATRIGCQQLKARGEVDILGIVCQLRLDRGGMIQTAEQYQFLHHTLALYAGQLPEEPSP
tolC growth inh: blocks growth of E. coli BW25113 tolC mutant | OD615 | growth inhibition, % at 10 µM (by protocol) | hit rate 2.2% among 65,000;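 active = growth inhibition at or above a cutoff equal to the mean over every tested compound plus 3 SD, cut at about 60% in these data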;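 note: growth measured after 20 h incubation at 37 °C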
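Test system: E. coli BW25113 ΔtolC::kan bacteria; incubation: 37 °C, 20 h exposure; medium: LB broth supplemented with 50 µg/mL kanamycin; read-out basis: percent growth inhibition; signal: A615 absorbance measurement; compound: 10 µM final, single dose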
E coli RNAP: Escherichia coli RNA polymerase inhibition; AID 559; inhibition, %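 (tested at 10 µM)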; E. coli RNA polymerase, fluorescence transcription assay; hit rate 0.2% among 62,000; in the data active = inhibition above about 20%;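 note: 0% = enzyme without compound and 100% = no enzyme blank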
AP ELISA ortho: orthogonal test for alternative complement pathway inhibitors; Human serum alternative complement pathway, LPS-coated ELISA, C3 deposition; tested in compound mixtures; inhibition, % at 5 µM; hit rate 0.08% among 62,000; AID 1235;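 active = inhibition above 30% in each of the two pooled mixtures holding the compound, so the lower value exceeds 30%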;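 note: 0% = serum in Mg-EGTA without compound and 100% = EDTA serum blank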
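Test system – human serum alternative complement pathway, C3 deposition on LPS-coated wells · Buffer or medium – diluted human serum in Mg2+-EGTA GVB++ · Compound dosing – 5 µM each compound, pools of ten, 50 µM per pool · Schedule – 1 h serum-compound exposure at 37 °C · Measured by – Anti-C3 ELISA, OD 450 nm · Read-out basis – percent inhibition of C3 deposition onto LPS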
Ecoli WT expand: E. coli BW25113 growth inhibition, expanded screen; OD600 absorbance; growth inhibition, % at 100 µM; hit rate 0.15% among 98,000; AID 710;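 active = growth inhibition above about 50% at one test dose, limit read from the data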;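 note: growth measured after 20 h incubation at 37 °C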
MMP-13 inhibitor: MMP13 (human) collagenase inhibition. hit rate 0.07% among 65,000. inhibition, % at 4 µM. P45452. MMP-13 fTHP FRET cleavage, Mca fluorescence;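 active = inhibition above the mean of compound-free control plate wells plus 3 SD, cut at about 14% in these data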;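 note: 0% = DMSO wells and 100% = wells with reference MMP-13 inhibitor after basal subtraction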
Active calls of the source: *; ! = not confirmed by another sample.

What do the screens show for `CC(=O)c1cccc(-c2ccc(/C=C3\C(=O)N(c4cccc(C(=O)O)c4)N=C3C)o2)c1`?
HePTP inh: 16.3

What do the screens show for `COc1ccc(CCNc2oc(COc3ccc(F)cc3)nc2C#N)cc1`?
HePTP inh: 0.5; tolC growth inh: 95.9*; E coli RNAP: -0.2; AP ELISA ortho: 3.6; Ecoli WT expand: 1.0; MMP-13 inhibitor: 0.2

How did COC(=O)c1[nH]c2ccc(C)cc2c1NS(=O)(=O)c1ccc(F)cc1 do in these assays?
HePTP inh: 6.5; tolC growth inh: 82.6*; E coli RNAP: -2.6; AP ELISA ortho: 6.1; Ecoli WT expand: -5.0; MMP-13 inhibitor: -3.8

Results for Cc1cc(NC(=O)c2cccc(Br)c2)ccc1-c1cc2ccccc2oc1=O ?
HePTP inh: 1.2

What do the screens show for `O=C1N=c2ccccc2=C1c1sc(=Nc2ccccc2)n(-c2ccccc2)c1O`?
HePTP inh: 3.8

What do the screens show for `CC(C)=C(C#N)c1nc2ccccc2s1`?
HePTP inh: 2.3; tolC growth inh: 0.6; E coli RNAP: 8.5; AP ELISA ortho: -12.1; Ecoli WT expand: 2.0; MMP-13 inhibitor: 1.9

Results for Oc1ccc(Br)cc1C=Nc1cccc2ccccc12 ?
HePTP inh: 8.4

How did CCCCc1ccc(Nc2nc(CCC)cc(=O)[nH]2)cc1 do in these assays?
HePTP inh: 9.1; tolC growth inh: 100.0*; E coli RNAP: 11.6; AP ELISA ortho: -3.7; Ecoli WT expand: 2.0; MMP-13 inhibitor: -0.1

How did CSc1ncc(Cl)c(C(=O)C(C#N)c2nc3c(C)cc(C)cc3c(=O)[nH]2)n1 (stereo unspecified) do in these assays?
HePTP inh: 7.5; tolC growth inh: 95.9*; E coli RNAP: -1.1; AP ELISA ortho: 30.3; Ecoli WT expand: -11.0; MMP-13 inhibitor: -21.2

How did Cc1cc(C)c(/C=N/n2cnnc2)cc1C do in these assays?
HePTP inh: -5.0

How did Cc1nc2nc(-c3ccco3)[nH]n2c(=O)c1Cc1ccccc1 do in these assays?
HePTP inh: -1.8; tolC growth inh: 72.3*; E coli RNAP: 4.1; AP ELISA ortho: 4.7; Ecoli WT expand: 2.0; MMP-13 inhibitor: -25.8

What do the screens show for `O=C(Oc1c(CN2CCOCC2)cc(Cl)c2cccnc12)c1ccc(F)cc1`?
HePTP inh: -0.8; tolC growth inh: 25.5; AP ELISA ortho: 10.2; Ecoli WT expand: 18.0; MMP-13 inhibitor: -0.1

How did Cc1cc(C)c([N+](=O)[O-])cc1-c1ccc(C=C2C(=O)c3ccccc3C2=O)o1 do in these assays?
HePTP inh: 10.2

Results for CCN(CC)CCNC(=O)COc1ccccc1O ?
HePTP inh: -1.6

How did Oc1ccc(-n2c(O)c(/C=C3\C=Nc4ccccc43)sc2=S)cc1 do in these assays?
HePTP inh: 5.6

How did Cc1ccc(Nc2nc(N)nc(CN3CCN(c4ccccc4)CC3)n2)cc1Cl do in these assays?
HePTP inh: 4.3; tolC growth inh: 77.0*; E coli RNAP: 10.2; AP ELISA ortho: 20.8; Ecoli WT expand: -1.0; MMP-13 inhibitor: -3.0

Results for COc1ccc(Cc2c(O)nc(SC)n(C(C)=O)c2=O)cc1 ?
HePTP inh: 5.6; tolC growth inh: -11.8; E coli RNAP: 25.4*; AP ELISA ortho: 15.8; Ecoli WT expand: -5.0; MMP-13 inhibitor: -1.6

What do the screens show for `O=C(Nc1ccc(O)c(-c2nc3ccccc3o2)c1)c1ccc(-c2ccc(Cl)cc2)o1`?
HePTP inh: -16.6

How did O=C(Nc1ccccc1C(=O)O)c1ccc(N2C(=O)c3cccc([N+](=O)[O-])c3C2=O)cc1 do in these assays?
HePTP inh: 17.2

How did O=C(NCc1ccc(F)cc1)c1cc(-c2ccco2)on1 do in these assays?
HePTP inh: 2.1; tolC growth inh: -8.9; E coli RNAP: 2.5; AP ELISA ortho: -3.2; Ecoli WT expand: 0.0; MMP-13 inhibitor: -14.8

What do the screens show for `COc1ccc(Cn2c(-c3ccco3)nc3oc4cc(OC)ccc4c(=O)c3c2=O)cc1`?
HePTP inh: 2.5; tolC growth inh: 86.4*; AP ELISA ortho: 9.0; Ecoli WT expand: -23.0; MMP-13 inhibitor: -0.9

What do the screens show for `O=C(Nc1ccc(Cl)c(Cl)c1)Nc1nnc(Cc2ccccc2)s1`?
HePTP inh: -5.1

Results for CN1CCN(CC(=O)n2c3ccccc3c3ccccc32)CC1 ?
HePTP inh: -13.2

What do the screens show for `Cc1onc(-c2ccccc2)c1C(=O)Nc1ccccc1Oc1ccccc1`?
HePTP inh: 5.2

How did CCCc1[nH]nc2c1C(c1cc(OC)cc(OC)c1)C(C#N)=C(N)O2 (stereo unspecified) do in these assays?
HePTP inh: -0.5; tolC growth inh: -4.5; E coli RNAP: 1.4; AP ELISA ortho: 6.7; Ecoli WT expand: 1.0; MMP-13 inhibitor: 0.4

Results for O=C(Nc1ccc(C(F)(F)F)cc1)C1CCCN1S(=O)(=O)c1cccc2cccnc12 (stereo unspecified) ?
HePTP inh: 6.3; tolC growth inh: 76.0*; E coli RNAP: 6.8; AP ELISA ortho: 14.8; Ecoli WT expand: -8.0; MMP-13 inhibitor: -3.4

How did COc1ccc2c(=O)c3c(=O)n(Cc4ccco4)c(-c4ccco4)nc3oc2c1 do in these assays?
Ecoli WT expand: -11.0

What do the screens show for `O=C(Nc1ccc2oc(-c3ccccc3)nc2c1)c1ccc(-c2ccc([N+](=O)[O-])cc2)o1`?
HePTP inh: 100.7*

How did CCCC(=O)Nc1cc2nn(-c3ccc(C)cc3)nc2cc1C do in these assays?
HePTP inh: 0.7

Results for COc1ccc(C(O)C(CN2CCOCC2)c2ccccc2)cc1F (stereo unspecified) ?
HePTP inh: -4.3; tolC growth inh: -10.6; E coli RNAP: 1.6; AP ELISA ortho: 9.4; Ecoli WT expand: -2.0; MMP-13 inhibitor: -2.6

Results for CC(C)(C)c1ccc(OCC(=O)Nc2ccc(NC(=O)c3ccco3)cc2)cc1 ?
HePTP inh: -5.6

Results for O=C(Nc1ccc2oc(-c3cccc(Cl)c3Cl)nc2c1)c1ccco1 ?
HePTP inh: 101.0*

What do the screens show for `Cc1ccc(C)c(Cn2c(CN(C)Cc3ccccc3)nc3c2c(=O)n(C)c(=O)n3C)c1`?
HePTP inh: 0.7; tolC growth inh: 80.7*; E coli RNAP: 8.5; AP ELISA ortho: 12.0; Ecoli WT expand: -6.0; MMP-13 inhibitor: 4.7

Results for COc1ccc(N2C(=O)/C(=C/c3cc([N+](=O)[O-])cc(OC)c3O)SC2=S)cc1 ?
HePTP inh: 104.3*

How did CCn1cc(C(=O)OCC(=O)Nc2c(C)n(C)n(-c3ccccc3)c2=O)c(=O)c2ccc(C)nc21 do in these assays?
HePTP inh: -1.4; tolC growth inh: -0.3; E coli RNAP: -1.7; AP ELISA ortho: 10.3; Ecoli WT expand: 6.0; MMP-13 inhibitor: 2.2

What do the screens show for `CCOC(=O)c1ccc(N2C(=O)c3n[nH]c(C)c3C2c2ccc(OC)cc2)cc1` (stereo unspecified)?
HePTP inh: 4.2; tolC growth inh: 13.0; E coli RNAP: 0.7; AP ELISA ortho: 29.8; Ecoli WT expand: 3.0; MMP-13 inhibitor: 3.0

What do the screens show for `Cn1c(-c2ccccc2)cc2c3no[n+]([O-])c3ccc21`?
HePTP inh: 5.0; tolC growth inh: 95.1*; E coli RNAP: -6.2; AP ELISA ortho: 16.8; Ecoli WT expand: 2.0; MMP-13 inhibitor: 2.9

What do the screens show for `CC(C)(C)c1cc(C(F)(F)F)nc(SCCCNC(=O)c2ccco2)n1`?
HePTP inh: 7.4; tolC growth inh: 100.0*; E coli RNAP: 2.3; AP ELISA ortho: 4.8; Ecoli WT expand: 7.0; MMP-13 inhibitor: 4.1
